From BindingDB's records for doi:10.1016/j.bmc.2010.11.059 (University of Eastern Finland, 2011)

Each compound was assayed against Cannabinoid receptor 2 (Homo sapiens, UniProt P34972) (assay: Agonist activity at human recombinant cannabinoid CB2 receptor expressed in CHO cells by [35S]GTPgammaS binding assay).
Method in brief: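 hCB2 [35S]GTPγS binding concentration–response curves, run only for ligands giving over 50% relative activity at 10 µM. logEC50 and Emax come from nonlinear regression fitted to a sigmoidal concentration–response equation. Emax is given as percent of the 10 nM HU-210 response. Mean SEM of at least three experiments in duplicate.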

Chain of Cannabinoid receptor 2 (P34972 whole entry): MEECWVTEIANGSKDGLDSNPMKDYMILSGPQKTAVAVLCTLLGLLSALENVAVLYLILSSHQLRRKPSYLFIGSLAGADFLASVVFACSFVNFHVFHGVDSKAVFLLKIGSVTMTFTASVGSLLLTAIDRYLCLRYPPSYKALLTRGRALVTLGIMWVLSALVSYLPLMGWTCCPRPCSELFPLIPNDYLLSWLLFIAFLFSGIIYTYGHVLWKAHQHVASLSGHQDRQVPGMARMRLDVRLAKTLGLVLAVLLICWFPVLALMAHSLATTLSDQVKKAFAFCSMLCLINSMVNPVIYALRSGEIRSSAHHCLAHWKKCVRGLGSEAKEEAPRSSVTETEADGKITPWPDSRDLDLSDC

| Compound | EC50 [µM] |
| --- | --- |
| FC(F)(F)c1ccccc1Nc1ccc2ccccc2n1 | 6.3 |
| COc1cccc(Nc2ccc3ccccc3n2)c1 | 2.51 |
| Clc1ccccc1Nc1ccc2ccccc2n1 | 6.3 |
| O=C(c1cnc(Nc2cccc(C(F)(F)F)c2)c2ccccc12)N1CCOCC1 | 0.0158 |
| FC(F)(F)c1cccc(Nc2ccnc3ccccc23)c1 | 3.16 |
| O=C(NCC1CCCCC1)c1cnc(Nc2cccc(C(F)(F)F)c2)c2ccccc12 | 1.58 |
| O=C(NC1CCCCC1)c1cnc(Nc2cccc(C(F)(F)F)c2)c2ccccc12 | 1.99 |
| COc1ccccc1Nc1ccc2ccccc2n1 | 5.01 |
| COc1ccc(Nc2ccc3ccccc3n2)cc1 [2-(4''-Methoxyanilino)Quinoline] | 1.99 |
| c1ccc(Sc2ccc3ccccc3n2)cc1 [2-Phenylsulfanyl-Quinoline] | 3.98 |
| Clc1ccc(Nc2ccc3ccccc3n2)cc1 [N-(4-chlorophenyl)quinolin-2-amine] | 1.99 |

Further compounds by falling EC50, results first:

| EC50 [µM] | Compound |
| --- | --- |
| 6.3 | c1ccc2nc(NC3CCCCC3)ccc2c1 |
| 3.98 | FC(F)(F)c1cccc(Nc2cnc3ccccc3n2)c1 |
| 3.16 | FC(F)(F)c1cccc(Nc2ncc3ccccc3n2)c1 |
| 2.51 | FC(F)(F)c1cccc(Nc2ncnc3ccccc23)c1 |
| 2.51 | Clc1cccc(Nc2ccc3ccccc3n2)c1 |
| 1.99 | Brc1cccc(Nc2ccc3ccccc3n2)c1 |
| 1.58 | FC(F)(F)c1cccc(Nc2nccc3ccccc23)c1 |
| 1.25 | FC(F)(F)c1cccc(Nc2ccc3ccccc3n2)c1 |

These compounds were tested against Cannabinoid receptor 1 (Rattus norvegicus, UniProt P20272) (assay: Antagonist activity at rat cannabinoid CB1 receptor in Wistar rat cerebellar membranes by [35S]GTPgammaS binding assay).
Method in brief: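 Non-recombinant rat cerebellar membrane fractions, [35S]GTPγS binding. Compounds screened at a single concentration for their ability to antagonise the response to 10 nM HU-210 agonist.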

Chain of Cannabinoid receptor 1 (P20272 whole entry): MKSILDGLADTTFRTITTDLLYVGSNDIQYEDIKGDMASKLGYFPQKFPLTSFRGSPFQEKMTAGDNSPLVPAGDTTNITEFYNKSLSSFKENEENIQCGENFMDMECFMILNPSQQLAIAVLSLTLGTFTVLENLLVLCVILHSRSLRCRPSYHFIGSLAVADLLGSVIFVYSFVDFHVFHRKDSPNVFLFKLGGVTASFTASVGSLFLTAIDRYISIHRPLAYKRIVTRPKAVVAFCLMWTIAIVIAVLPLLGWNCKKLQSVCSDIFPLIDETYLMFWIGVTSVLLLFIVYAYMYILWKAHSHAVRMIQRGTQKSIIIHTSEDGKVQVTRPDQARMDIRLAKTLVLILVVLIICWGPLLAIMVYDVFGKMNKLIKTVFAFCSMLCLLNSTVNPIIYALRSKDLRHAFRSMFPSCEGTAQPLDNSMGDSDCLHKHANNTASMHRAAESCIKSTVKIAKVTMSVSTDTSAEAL

| Compound | EC50 [µM] |
| --- | --- |
| O=C(c1cnc(Nc2cccc(C(F)(F)F)c2)c2ccccc12)N1CCOCC1 | 9.99 |
